Laboratory results reported in ChEMBL document CHEMBL1124882, “Synthesis and evaluation of 1,2,2-tris(sulfonyl)hydrazines as antineoplastic and trypanocidal agents” (1990).

Tests used:
[1] = tested on: L1210; assay: Evaluated for average percent change in body weight from onset to termination of therapy against L1210 Leukemia cells in mice after 150 mg/kg dose administration.; format: functional, Mus musculus
Summary of the method: (§1)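 Recipient mice each received 0.1 mL of suspension containing 10⁶ L1210 cells. The line was kept in RPMI 1640 with 10% FBS and was re-passaged i.p. in CD2F1 donor mice every 8 weeks. Drug was given i.p. in DMSO (≤0.025 mL) once daily for 6 consecutive days, starting 24 h after implantation. Groups held 5–10 mice, with vehicle controls. Value is average % body-weight change from onset to end of therapy.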

[2] = organism: Mus musculus; assay: Effect of aging of compound on the activity after 0 min; format: functional
Summary of the method: (§2)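 Compound, 1 M stock in DMSO, diluted 100 µL into 9.9 mL 200 mM potassium phosphate pH 7.6 at 37 °C; aliquots taken at timed intervals and injected ip (20 µL/g, effective initial dose 0.2 mmol/kg) into female CD-1 mice infected ip with 10⁶ T. rhodesiense Y Tat 1.1, 3 days post-infection; 3–4 mice/group; read-out days survived beyond vehicle controls.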

[3] = organism: Mus musculus; assay: Effect of aging of compound on the activity after 100 min; format: functional; summary of the method: as §2
[4] = organism: Mus musculus; assay: Effect of aging of compound on the activity after 200 min; format: functional; summary of the method: as §2
[5] = organism: Mus musculus; assay: (§3) Percentage of mice survived after 60 days of treatment with the compound was determined.; format: functional
Summary of the method: (§4)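 Mice implanted ip with 10⁶ L1210 leukemia cells (also P388 leukemia and Sarcoma 180); drug given ip in DMSO (≤0.025 mL) once daily for 6 consecutive days from 24 h after implantation, or as single dose; groups of five; vehicle controls. %T/C = mean survival treated/control ×100, excluding 60-day survivors, which are reported separately; weight change from onset to end of therapy used as toxicity.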

[6] = tested on: L1210; assay: Evaluated for average percent change in body weight from onset to termination of therapy against L1210 Leukemia cells in mice after 60 mg/kg dose administration.; format: functional, Mus musculus; summary of the method: as §1
[7] = tested on: L1210; assay: as §3; format: functional, Mus musculus; set-up: concentration or dose not given beside the values; summary of the method: as §4
[8] = tested on: L1210; assay: Evaluated for average percent change in body weight from onset to termination of therapy against L1210 Leukemia cells in mice after 40 mg/kg dose administration.; format: functional, Mus musculus; summary of the method: as §1
[9] = tested on: L1210; assay: Average survival time of treated group / control group x(100) was determined.; format: functional, Mus musculus; summary of the method: as §4
[10] = tested on: L1210; assay: Evaluated for average percent change in body weight from onset to termination of therapy against L1210 Leukemia cells in mice after 200 mg/kg dose administration.; format: functional, Mus musculus; summary of the method: as §1
[11] = tested on: L1210; assay: Evaluated for average percent change in body weight from onset to termination of therapy against L1210 Leukemia cells in mice after 100 mg/kg dose administration.; format: functional, Mus musculus; summary of the method: as §1
[12] = tested on: L1210; assay: Evaluated for average percent change in body weight from onset to termination of therapy against L1210 Leukemia cells in mice after 15 mg/kg dose administration.; format: functional, Mus musculus
Summary of the method: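 Mice were implanted with 10⁶ L1210 cells in 0.1 mL, from a line kept in culture and passaged in CD2F1 donor mice. A single i.p. dose was given in DMSO (≤0.025 mL). Groups held 5–10 mice, with vehicle-treated tumor-bearing controls. Read-out is average percent body-weight change from onset to termination of therapy, used as the toxicity index.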

| Compound | Change in weight [1] [%] | Survival [7] [%] | T/C [9] [%] | also measured |
| --- | --- | --- | --- | --- |
| CN(N(S(C)(=O)=O)S(C)(=O)=O)S(C)(=O)=O | -7.7 | – | – | Mean increase in survival [2]: 6.3 days; Mean increase in survival [3]: 3.7 days; Mean increase in survival [4]: 1.2 days; Survival [5]: 0% |
| CS(=O)(=O)N(CCCl)N(S(C)(=O)=O)S(C)(=O)=O | – | 100 | – | Change in weight [6]: -7.2% |
| CS(=O)(=O)N(CCBr)N(S(C)(=O)=O)S(C)(=O)=O | -2 | 0 | – | – |
| CN(NS(C)(=O)=O)S(C)(=O)=O | – | 0 | 180 | Change in weight [8]: -5.8% |
| Cc1ccc(S(=O)(=O)N(CCCl)N(S(C)(=O)=O)S(C)(=O)=O)cc1 | -12 | 60 | 210 | – |
| CS(=O)(=O)N(N(CCCl)S(=O)(=O)c1ccccc1)S(C)(=O)=O | 0.5 | 40 | – | – |
| CS(=O)(=O)N(N(CCCl)S(=O)(=O)c1ccc(Cl)cc1)S(C)(=O)=O | – | 60 | – | Change in weight [10]: -3.4% |
| CS(=O)(=O)OCCN(N(S(C)(=O)=O)S(C)(=O)=O)S(C)(=O)=O | – | 0 | – | Change in weight [11]: -4.2% |
| CS(=O)(=O)N(CCI)N(S(C)(=O)=O)S(C)(=O)=O | 8 | 0 | 110 | – |
| COc1ccc(S(=O)(=O)N(CCCl)N(S(C)(=O)=O)S(C)(=O)=O)cc1 | – | 100 | – | Change in weight [10]: 5.9% |
| CS(=O)(=O)N(N(CCCl)S(=O)(=O)c1ccc(Br)cc1)S(C)(=O)=O | 0.9 | 60 | – | – |
| CS(=O)(=O)NN(CCCl)S(C)(=O)=O [VPN-4090CE] | – | 40 | 130 | Change in weight [12]: -3.3% |
